Here are results for ten molecules from article PMC8647718 (Free radical biology & medicine, 2020).

The subject of data set [1] is Nrf2. As to the kind of experiment: ARE-luciferase reporter assay in HepG2-ARE cells. Format: cell-based. As to conditions: 24 h, 0–25 μM, (−) = concentration range tested did not quadruple Nrf2 activation. For orientation: A reporter such as luciferase makes a cellular process visible.
The subject of data set [2] is AhR. As to the kind of experiment: AhR-luciferase. The data set is classed as cell-based, mouse. To be noted: for AhR activation CQ (concentration of quadrupling): H1L6.1c3 cells, luciferase fold vs DMSO normalized to viability.
For data set [3], the system named is HepG2-ARE cells. The experiment in a line: MTT cell viability assay in HepG2-ARE cells. To be noted: read-out: Nrf2 activation IC50 (cell viability reduced by half). The data set is classed as cell-based.
The subject of data set [4] is H1L6.1c3 cells. As to the kind of experiment: MTT cell viability assay in H1L6.1c3 cells. As to conditions: for IC50: Mus musculus, read-out: AhR activation IC50 (cell viability reduced by half). A general note: Tetrazolium assays rely on reduction of a dye to a coloured formazan, in cell work by metabolically active cells.
In data set [5] the test system is Nrf2. The experiment in a line: Nrf2 nuclear translocation, immunoblot of nuclear proteins in HT-29 cells. Format: cell-based, human. To be noted: HT-29, 1 h; GarD 12.5 μM, tBHQ 50 μM. In outline: (§1)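 HT-29 cells exposed to test compound at 12.5 μM, with tBHQ 50 μM or FICZ 0.5 μM as reference activators, over a 6-h time course. Cytosolic and nuclear fractions were collected at set time points, quantified by BCA, and resolved by SDS-PAGE. Blots were probed for AhR or Nrf2, with densities normalised to β-actin or lamin A/C. At least three independent experiments; mean ± SD.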
(In general: A western blot detects proteins with antibodies after separation by electrophoresis.)

The subject of data set [6] is ZO-2, ZO-3, claudin-1 and claudin-4. The experiment in a line: Other TJ proteins, immunoblot in HT-29 cells. To be noted: HT-29, GarD 0–25 μM, data not shown. Format: cell-based, human.
Data set [7] concerns Nrf2. The experiment in a line: Total Nrf2 protein level, immunoblot of HT-29 whole cell lysates. To be noted: GarD 0–25 μM, 24 h. Format: cell-based, human. The procedure, abridged:
(§2)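 HT-29 cells treated for 24 h with test compound, tBHQ 50 μM or FICZ 0.5 μM as references. Densities were normalised to β-actin. Mean ± SD of triplicate experiments; one-way ANOVA with Tukey test, P ≤ 0.05.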

Data set [8] deals with occludin. The experiment in a line: Occludin tight junction protein level, immunoblot in HT-29 cells. The data set is classed as cell-based, human. To be noted: HT-29, GarD 0–25 μM, 24 h.
The subject of data set [9] is HT-29 cells. As to the kind of experiment: tBHP-induced ROS production. The data set is classed as cell-based, human.
Data set [10] concerns ZO-1. The experiment in a line: ZO-1 immunofluorescence microscopy in HT-29 cells. Format: cell-based, human.
Data set [11] relates to AhR. The experiment in a line: AhR nuclear translocation, immunoblot of nuclear proteins in HT-29 cells. Format: cell-based, human. To be noted: HT-29, 1 h; GarD 12.5 μM, FICZ 0.5 μM. The procedure, abridged: as §1
For data set [12], the system named is HT-29 monolayers. The experiment in a line: In vitro permeability assay of FITC-dextran through HT-29 monolayers. The data set is classed as cell-based, human. To be noted: HT-29 transwell, GarD 6.25 or 12.5 μM pretreatment 6 h, 100 μM tBHP 16 h. In outline:
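HT-29 cells seeded at 1.5 × 10^5 cells/cm2 on transwell inserts and differentiated; only monolayers with TEER above 200 […] were used. Test compound was added apically for 6 h, then 100 μM tBHP for 16 h. Apical 4 kDa FITC-dextran (0.5 mg mL−1 in HBSS/HEPES), HBSS basolateral. Basolateral samples at 0.5–4 h read at 485/530 nm; % of control.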

For data set [13], the system named is heme oxygenase-1 (HO-1). As to the kind of experiment: HO-1 protein level, immunoblot of HT-29 whole cell lysates. The data set is classed as cell-based, human. To be noted: GarD 0–25 μM, 24 h. The procedure, abridged: as §2
In data set [14] the test system is HT-29 cells. As to the kind of experiment: Total intracellular ROS. Format: cell-based, human. As to conditions: HT-29, 12 h; GarD 25 μM, tBHP 25 μM (positive control).
Data set [15] deals with ZO-1. As to the kind of experiment: ZO-1 tight junction protein level, immunoblot in HT-29 cells. To be noted: HT-29, GarD 0–25 μM, 24 h. The data set is classed as cell-based, human.
Data set [16] concerns Cyp1a1. As to the kind of experiment: Cyp1a1 protein level, immunoblot of HT-29 cell lysates. Format: cell-based, human. As to conditions: HT-29, 24 h; GarD 12.5 μM, FICZ 500 nM. In outline:
as §2

Data set [17] deals with AhR. The experiment in a line: AhR protein level, immunoblot of HT-29 cell lysates. The data set is classed as cell-based, human. As to conditions: HT-29, 24 h; GarD 12.5 μM, FICZ 500 nM. In outline:
as §2

Data set [18] has as its system Nrf2. To be noted: HT-29 cells, 10 μM; cited from earlier work.
The test system of data set [19] is claudin-1. As to the kind of experiment: tBHP oxidative stress-induced TJ disruption, claudin-1 immunoblot in HT-29 cells. To be noted: HT-29, tBHP 50 μM, 16 h. Format: cell-based, human.
Data set [20] has as its system ZO-1. As to the kind of experiment: tBHP oxidative stress-induced TJ disruption, ZO-1 immunoblot in HT-29 cells. Format: cell-based, human. As to conditions: HT-29, tBHP 50 μM, 16 h.
Data set [21] deals with occludin. As to the kind of experiment: tBHP oxidative stress-induced TJ disruption, occludin immunoblot in HT-29 cells. The data set is classed as cell-based, human. To be noted: HT-29, tBHP 50 μM, 16 h.

“And” between values parts separate entries of the source, which are not always exact repeats. Identical values can stand only once.

Take `CC(C)=CCc1c(O)c(CC=C(C)C)c2oc3c(O)cccc3c(=O)c2c1O` [Compound 1, 8-desoxygartanin]: the “Nrf2 activation CQ (concentration of quadrupling)” value (“Nrf2 activation CQ” for short) in data set [1] worked out at 22.19 ± 1.24 µM. Further, the “AhR activation CQ (concentration of quadrupling)” value (“AhR activation CQ” for short) in data set [2] (24 h) was 0.162 ± 0.001 µM.

As for `CC(C)=CCc1c(O)c(CC=C(C)C)c2oc3c(O)ccc(O)c3c(=O)c2c1O` [Compound 2, gartanin], the “Nrf2 activation CQ” value in data set [1] is 9.4 µM and 9.43 ± 1.90 µM. Moreover, the IC50 in [3] is 63.6 ± 1.94 µM; in [4] it was 36.5 ± 0.71 µM.

In the case of `COc1c(O)cc2oc3cc(O)c(CC=C(C)C)c(O)c3c(=O)c2c1CC=C(C)C` [Compound 3, α-mangostin], in data set [1], the “Nrf2 activation CQ” value was 16.25 ± 0.46 µM.

Turning to `COc1cc2oc3cc(O)c(OC)c(CC=C(C)C)c3c(=O)c2c(O)c1CC=C(C)C` [Compound 5, β-mangostin], the “CQ value relative to the rest of the compounds” value in data set [2] (AhR activation, H1L6 cells) is given as 10–36 times higher. Also, in [2] (24 h), the “AhR activation CQ” value stood at 5.125 ± 0.006 µM.

On to `COc1c(O)cc2oc3cc(O)c(CC=C(C)C)c(O)c3c(=O)c2c1CCC(C)(C)O` [Compound 6, garcinone D], for which, in data set [5], the “nuclear Nrf2 level” value is 1.9 fold greater than the control. The “inducing effect on other TJ proteins (ZO-2, ZO-3, claudin-1, claudin-4)” value in [6] is given as “no inducing effect”. Also, the “increase in total Nrf2 protein vs control” value in data set [7] is on record as 40%. Further, in [1], the “Nrf2 activation CQ” value is 8.0 µM and 8.08 ± 0.07 µM. Moreover, in [2] (24 h), the “AhR activation CQ” value was 0.142 µM and 0.142 ± 0.008 µM. Besides, the figures for the 50% inhibitory concentration (IC50) in data set [3] and in [4] were 38.5 ± 7.27 µM and more than 100 µM, respectively. Further, the “increase in occludin protein relative to untreated controls” value in data set [8] is 22–91%. For the same molecule, the “suppression of tBHP-induced ROS production vs tBHP” value in data set [9] (HT-29, GarD pretreatment (0–25 μM, 6 h), dose-dependent) is reported as 25 to 68%. For the same molecule, the “ZO-1 intensity lost to tBHP treatment rescued” value in data set [10] (HT-29, 2-h pre-treatment GarD 12.5 μM, co-incubation with tBHP 16 h) worked out at 45%. The “nuclear AhR accumulation (peak)” value in data set [11] is 3.8 fold increase vs control. Moreover, in data set [12], the “tBHP induced leakage of FITC-dextran” value is “dose-dependently inhibited”. Also, in [13], the “increase in HO-1 protein vs control” value was determined as 37%. Further, the “AhR activation IC50 (cell viability reduced by half)” value in data set [4] (H1L6 cells, MTT, max 100 μM, (−) = did not exhibit >50% cell toxicity at the concentration range tested) is listed as “without exhibiting >50% H1L6 cell toxicity”. Also, the “ROS level (DCF fluorescence) relative to untreated control” value in [14] was 2 fold. Besides, in [15], the “increase in ZO-1 protein relative to untreated controls” value is recorded as 34–83%.

In the case of `CC(C)=CCc1c(O)cc2oc3cc(O)c(O)c(CC=C(C)C)c3c(=O)c2c1O` [Compound 7, γ-mangostin], the “Nrf2 activation CQ” value in data set [1] worked out at 14.93 ± 0.10 µM.

In the case of `O=Cc1c2[nH]c3ccccc3c2cc2[nH]c3ccccc3c12` [FICZ, 6-formylindolo[3,2-b] carbazole, reference compound], in [16], the “increase in Cyp1a1 protein” value worked out at 3.5 fold. Besides, in data set [2] (FICZ 500 nM, 24 h, H1L6 cells), the “increase of luminescence signal” value is 43 fold of control. Besides, the “nuclear AhR accumulation (peak)” value in data set [11] is reported as 4.6 fold increase vs control. The “increase in AhR protein” value in data set [17] came out at 2.8 fold.

`C[S+]([O-])CCCCN=C=S` (stereo not shown) [sulforaphane]: in data set [18], the “induction of Nrf2 relative to the control” value is recorded as 200%.

Consider `CC(C)(C)OO` [tBHP, tert-butyl hydroperoxide, reference compound], for which the “reduction in claudin-1 compared to untreated controls” value in data set [19] amounted to 48%. Also, in [20], the “reduction in ZO-1 compared to untreated controls” value is given as 68%. In data set [21], the “reduction in occludin compared to untreated controls” value is listed as 28%. Moreover, the “increase in total ROS levels relative to controls” value in [9] (HT-29, 2 mM tBHP, 4 h) stood at 2 fold. Further, the ZO-1 fluorescence intensity in data set [10] (HT-29, tBHP 50 μM, 16 h) is recorded as 45 % of the control. Also, the “ROS level (DCF fluorescence) relative to untreated control” value in data set [14] worked out at 4 fold.

Take `CC(C)(C)c1cc(O)ccc1O` [tBHQ, tert-butyl hydroquinone, reference compound]: in [5], the “nuclear Nrf2 level” value is “Nuclear translocation of Nrf2 was also demonstrated”.

By IC50 is commonly meant the concentration needed to halve the response being measured.
